These results are taken from ChEMBL document CHEMBL1125451, “Structure-activity studies of a novel bicyclic oxytocin antagonist” (J Med Chem, 1992).

Assay [1] deals with Rattus norvegicus. The assay is described as follows: (§1) In vivo pressor activity by vasopressin assay in rats. The class given is functional.
Assay [2] deals with Rattus norvegicus. The assay is described as follows: (§2) In vivo oxytocin antagonistic activity […] was determined by galactogogic assay. In kind it is functional.
For assay [3], the species on record is Rattus norvegicus. The assay is described as follows: In vitro oxytocin antagonistic activity against rat uterine strips; o = inactive up to dose 2*10e-2. The class given is functional. Summed up: (§3)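 Isolated uterine strips from Wistar rats estrogenized 24-48 h beforehand, tested in Munsick's solution by the Holton method. Cumulative oxytocin dose-response curves were constructed, with antagonist added to the bath 1 min before the oxytocin curve was started. Antagonism expressed as pA2.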

For assay [4], the system named is Rattus norvegicus. The assay is described as follows: In vivo pressor activity by vasopressin assay in rats; o = inactive up to dose 2*10e-2. The class given is functional, organism-based.
The species named for assay [5] is Rattus norvegicus. The assay is described as follows: In vitro oxytocin antagonistic activity against rat uterine strips. The class given is functional. As to conditions: read-out: pA2 (converted). The essentials: as §3
The test system of assay [6] is Rattus norvegicus. The description is as §1. The class given is functional, organism-based. As to conditions: read-out: pA2 (converted).
For assay [7], the target named is T1, Oxytocin receptor (Rattus norvegicus, UniProt P70536).
T1 sequence (P70536 whole entry): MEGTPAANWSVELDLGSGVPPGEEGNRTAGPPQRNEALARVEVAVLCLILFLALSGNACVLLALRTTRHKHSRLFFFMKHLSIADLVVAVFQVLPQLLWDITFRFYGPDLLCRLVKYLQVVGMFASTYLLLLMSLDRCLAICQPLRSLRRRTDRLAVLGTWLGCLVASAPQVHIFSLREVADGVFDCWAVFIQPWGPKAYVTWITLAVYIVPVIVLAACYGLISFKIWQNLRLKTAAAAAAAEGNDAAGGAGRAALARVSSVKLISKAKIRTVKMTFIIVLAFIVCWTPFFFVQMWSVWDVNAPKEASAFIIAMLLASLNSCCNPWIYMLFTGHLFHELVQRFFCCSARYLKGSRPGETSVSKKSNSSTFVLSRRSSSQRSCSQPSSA
The assay is described as follows: In vitro Oxytocin receptor antagonistic activity against rat uterine strips. As to conditions: read-out: pA2 (converted). The class given is functional. Summed up:
as §3

In assay [8] the test system is Rattus norvegicus. Kind of assay: In vivo pressor activity by vasopressin assay in rats(inactive up to dose 2*10e-2). The class given is functional.
In assay [9] the test system is Rattus norvegicus. Described as §2. As to conditions: read-out: pA2 (converted). In kind it is functional, organism-based.

Molecules are shown by their SMILES. Activity calls are given as the source filed them. The calls are words filed in the database; no cut-off is given here. Numbered stars: 1 amine (or outer) side, 2 acyl side, 3 side chain; on linkers, the order of the positions; unused ones are H or OH. Bridge positions count the residues as written; N and C are the ends. Square brackets hold non-standard residues; d marks the D form. Peptide text beside a SMILES is read from it. * marks the point of attachment. X1 = CC(C)(CC(=O)[*:1])S[*:2]; Mpa = O=C(O)CCS; For = O=C*

For the compound `CC[C@H](C)[C@@H]1NC(=O)[C@H](Cc2ccc(O)cc2)NC(=O)CCSSC[C@@H](C(=O)N2CCC[C@H]2C(=O)N[C@@H](CCCCN)C(=O)NCC(N)=O)NC(=O)[C@H](CC(N)=O)NC(=O)[C@H](CCC(=O)O)NC1=O`, the Activity in assay [1] turned out to be 0.1 IU mg-1; in assay [2], 9.1 IU mg-1. For `CC[C@@H](C)[C@@H]1NC(=O)[C@@H](Cc2ccc(O)cc2)NC(=O)CCSSC[C@@H](C(=O)N2CCC[C@@H]2C(=O)N[C@@H](CCCCNC=O)C(=O)NCC(N)=O)NC(=O)[C@H](CC(N)=O)NC(=O)[C@@H](CCC(=O)O)NC1=O`, the outcome in assay [3] and in assay [4] was inactive.

In the case of `CC[C@H](C)[C@@H]1NC(=O)[C@H](Cc2ccc(O)cc2)NC(=O)[C@@H](N)CSSC[C@@H](C(=O)N2CCC[C@H]2C(=O)N[C@@H](CC(C)C)C(=O)NCC(N)=O)NC(=O)[C@H](CC(N)=O)NC(=O)[C@H](CCC(N)=O)NC1=O` [OXYTOCIN], the Activity in [1] was 3.1 IU mg-1; in assay [2], 450 IU mg-1. In the same order, the values of `CC[C@H](C)[C@@H]1NC(=O)[C@H](Cc2ccc(O)cc2)NC(=O)CCSSC[C@@H](C(=O)N2CCC[C@H]2C(=O)N[C@@H](CC(C)C)C(=O)NCC(N)=O)NC(=O)[C@H](CC(N)=O)NC(=O)[C@H](CCC(N)=O)NC1=O` are 1.44 IU mg-1 and 541 IU mg-1. For the compound `CC[C@H](C)[C@@H]1NC(=O)[C@H](Cc2ccc(O)cc2)NC(=O)CCSSC[C@@H](C(=O)N2CCC[C@H]2C(=O)N[C@@H](CCCCNC=O)C(=O)NCC(N)=O)NC(=O)[C@H](CC(N)=O)NC(=O)[C@H](CCC(N)=O)NC1=O`, the Activity in [1] is recorded as 101.6 IU mg-1; in assay [2] it was 517 IU mg-1. In the case of `CC[C@H](C)[C@@H]1NC(=O)[C@H](Cc2ccc(O)cc2)NC(=O)CCSSC[C@@H](C(=O)N2CCC[C@H]2C(=O)N[C@@H](CCCCNC=O)C(=O)NCC(N)=O)NC(=O)[C@H](CC(N)=O)NC(=O)[C@H](CCC(=O)O)NC1=O`, in assay [2], the Activity is on record as 8 IU mg-1. In the case of `CC[C@H](C)[C@@H]1NC(=O)[C@H](Cc2ccc(O)cc2)NC(=O)CC(C)(C)SSC[C@@H](C(=O)N2CCC[C@H]2C(=O)N[C@@H](CC(C)C)C(=O)NCC(N)=O)NC(=O)[C@H](CC(N)=O)NC(=O)[C@H](CCC(N)=O)NC1=O` (YIQNCPLG-NH2; linker N-5 via X1), the figures for the Kb in assay [5] and in [6] were 115 nM and 537 nM, respectively. As for `CC[C@H](C)[C@@H]1NC(=O)[C@H](Cc2ccc(O)cc2)NC(=O)CC(C)(C)SSC[C@@H](C(=O)N2CCC[C@H]2C(=O)N[C@@H](CCCCN)C(=O)NCC(N)=O)NC(=O)[C@H](CC(N)=O)NC(=O)[C@H](CCC(N)=O)NC1=O` (YIQNCPKG-NH2; linker N-5 via X1), the Kb in assay [7] was 16.6 nM. Turning to `CC[C@H](C)[C@@H]1NC(=O)[C@H](Cc2ccc(O)cc2)NC(=O)CCSSC[C@@H]2NC(=O)[C@H](CC(N)=O)NC(=O)[C@H](CCC(=O)NCCCC[C@@H](C(=O)NCC(N)=O)NC(=O)[C@@H]3CCCN3C2=O)NC1=O` ([Mpa]YIENCPKG-NH2; disulfide 1-6; lactam 4-8) [listing 1 of 2 here], the Activity in assay [1] turned out to be 0.1 IU mg-1. Turning to `CC[C@H](C)[C@@H]1NC(=O)[C@H](Cc2ccc(O)cc2)NC(=O)CC(C)(C)SSC[C@@H](C(=O)N2CCC[C@H]2C(=O)N[C@@H](CCCCNC=O)C(=O)NCC(N)=O)NC(=O)[C@H](CC(N)=O)NC(=O)[C@H](CCC(=O)O)NC1=O` (YIENCPK(For)G-NH2; linker N-5 via X1), the Kb in [5] is 7940 nM. Take `CC[C@H](C)[C@@H]1NC(=O)[C@H](Cc2ccc(O)cc2)NC(=O)CCSSC[C@@H](C(=O)N2CCC[C@H]2C(=O)N[C@@H](CCCCN)C(=O)NCC(N)=O)NC(=O)[C@H](CC(N)=O)NC(=O)[C@H](CCC(N)=O)NC1=O`: the values for the Activity in assay [1] and in assay [2] were 368 IU mg-1 and 272 IU mg-1, respectively. The compound `CC[C@H](C)[C@@H]1NC(=O)[C@H](Cc2ccc(O)cc2)NC(=O)[C@@H](N)C(C)(C)SSC[C@@H](C(=O)N2CCC[C@H]2C(=O)N[C@@H](CC(C)C)C(=O)NCC(N)=O)NC(=O)[C@H](CC(N)=O)NC(=O)[C@H](CCC(N)=O)NC1=O` came in with an Activity in assay [8] of 0 IU mg-1. Take `CC[C@H](C)[C@@H]1NC(=O)[C@H](Cc2ccc(O)cc2)NC(=O)CC(C)(C)SSC[C@@H](C(=O)N2CCC[C@H]2C(=O)N[C@@H](CCCCNC=O)C(=O)NCC(N)=O)NC(=O)[C@H](CC(N)=O)NC(=O)[C@H](CCC(N)=O)NC1=O` (YIQNCPK(For)G-NH2; linker N-5 via X1) [listing 1 of 2 here]: the Kb in [5] is 39.8 nM; in [6], 631 nM. `CC[C@H](C)[C@@H]1NC(=O)[C@H](Cc2ccc(O)cc2)NC(=O)CCSSC[C@@H]2NC(=O)[C@H](CC(N)=O)NC(=O)[C@H](CCC(=O)NCCCC[C@@H](C(=O)NCC(N)=O)NC(=O)[C@@H]3CCCN3C2=O)NC1=O` ([Mpa]YIENCPKG-NH2; disulfide 1-6; lactam 4-8) [listing 2 of 2 here]: the Kb in assay [9] is 1000 nM; in assay [7], 6.31 nM. As for `CC[C@H](C)[C@@H]1NC(=O)[C@H](Cc2ccc(O)cc2)NC(=O)CC(C)(C)SSC[C@@H](C(=O)N2CCC[C@H]2C(=O)N[C@@H](CCCCN)C(=O)NCC(N)=O)NC(=O)[C@H](CC(N)=O)NC(=O)[C@H](CCC(=O)O)NC1=O` (YIENCPKG-NH2; linker N-5 via X1) [listing 1 of 2 here], the Kb in [7] is 1580 nM. Turning to `CC[C@H](C)[C@@H]1NC(=O)[C@H](Cc2ccc(O)cc2)NC(=O)CC(C)(C)SSC[C@@H](C(=O)N2CCC[C@H]2C(=O)N[C@@H](CCCCNC=O)C(=O)NCC(N)=O)NC(=O)[C@H](CC(N)=O)NC(=O)[C@H](CCC(N)=O)NC1=O` (YIQNCPK(For)G-NH2; linker N-5 via X1) [listing 2 of 2 here], the Activity in assay [2] came out at 1.1 IU mg-1. `CC[C@H](C)[C@@H]1NC(=O)[C@H](Cc2ccc(O)cc2)NC(=O)CC(C)(C)SSC[C@@H](C(=O)N2CCC[C@H]2C(=O)N[C@@H](CCCCN)C(=O)NCC(N)=O)NC(=O)[C@H](CC(N)=O)NC(=O)[C@H](CCC(=O)O)NC1=O` (YIENCPKG-NH2; linker N-5 via X1) [listing 2 of 2 here]: the Activity in assay [1] is given as 0 IU mg-1; in assay [2], less than 0.01 IU mg-1.
